# Measurements as given in ChEMBL document CHEMBL1156234, “Novel 4-(piperidin-4-yl)-1-hydroxypyrazoles as gamma-aminobutyric acid(A) receptor ligands: synthesis, pharmacology, and structure-activity relationships” (J Med Chem, 2010).
# Experiments:
# [1] = Displacement of [3H]muscimol from GABAA in rat synaptic membrane by scintillation counting; format: cell membranes
# Procedure, shortened: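 Rat brain synaptic membrane preparations; native GABAA receptor binding measured by displacement of [3H]muscimol. Ki reported as mean [mean pKi ± SEM] of three to four independent experiments.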
# [2] = molecular target: T1, GABA-A receptor; alpha-1/beta-2/gamma-2 (Homo sapiens, UniProt P14867+P18507+P47870); assay: Antagonist activity at human GABAA alpha-1-beta-2-gamma-2 receptor expressed in mouse tsA201 cells by FMP red assay; format: functional, cell-based
# T1 sequence (P14867 whole entry): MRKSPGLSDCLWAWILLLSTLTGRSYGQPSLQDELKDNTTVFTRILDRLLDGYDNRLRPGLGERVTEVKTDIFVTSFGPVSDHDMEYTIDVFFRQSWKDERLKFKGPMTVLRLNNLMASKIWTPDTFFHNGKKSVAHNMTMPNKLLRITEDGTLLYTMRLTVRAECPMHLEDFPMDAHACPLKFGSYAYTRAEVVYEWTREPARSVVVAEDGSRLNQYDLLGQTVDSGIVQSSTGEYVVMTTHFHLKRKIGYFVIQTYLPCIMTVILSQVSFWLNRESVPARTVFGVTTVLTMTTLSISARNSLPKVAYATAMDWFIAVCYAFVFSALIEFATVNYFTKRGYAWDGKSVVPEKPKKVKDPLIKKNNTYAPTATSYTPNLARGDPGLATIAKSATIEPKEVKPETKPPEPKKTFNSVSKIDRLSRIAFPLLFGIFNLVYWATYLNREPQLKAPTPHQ
# T1 sequence (P47870 whole entry): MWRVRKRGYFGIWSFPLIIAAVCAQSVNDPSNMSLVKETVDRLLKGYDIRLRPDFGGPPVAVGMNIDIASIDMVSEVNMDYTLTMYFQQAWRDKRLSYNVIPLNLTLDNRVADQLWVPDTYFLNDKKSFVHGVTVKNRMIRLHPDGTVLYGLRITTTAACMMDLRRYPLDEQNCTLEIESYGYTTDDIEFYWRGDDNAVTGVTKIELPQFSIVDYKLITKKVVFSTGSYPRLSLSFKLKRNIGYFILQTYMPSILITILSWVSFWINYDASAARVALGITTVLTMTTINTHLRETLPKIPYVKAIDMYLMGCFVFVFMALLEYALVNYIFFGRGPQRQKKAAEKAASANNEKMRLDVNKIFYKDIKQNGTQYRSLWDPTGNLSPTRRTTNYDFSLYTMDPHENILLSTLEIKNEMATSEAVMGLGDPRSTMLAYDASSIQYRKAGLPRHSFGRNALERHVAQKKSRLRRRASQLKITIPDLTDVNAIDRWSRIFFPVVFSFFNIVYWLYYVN
# T1 sequence (P18507 whole entry): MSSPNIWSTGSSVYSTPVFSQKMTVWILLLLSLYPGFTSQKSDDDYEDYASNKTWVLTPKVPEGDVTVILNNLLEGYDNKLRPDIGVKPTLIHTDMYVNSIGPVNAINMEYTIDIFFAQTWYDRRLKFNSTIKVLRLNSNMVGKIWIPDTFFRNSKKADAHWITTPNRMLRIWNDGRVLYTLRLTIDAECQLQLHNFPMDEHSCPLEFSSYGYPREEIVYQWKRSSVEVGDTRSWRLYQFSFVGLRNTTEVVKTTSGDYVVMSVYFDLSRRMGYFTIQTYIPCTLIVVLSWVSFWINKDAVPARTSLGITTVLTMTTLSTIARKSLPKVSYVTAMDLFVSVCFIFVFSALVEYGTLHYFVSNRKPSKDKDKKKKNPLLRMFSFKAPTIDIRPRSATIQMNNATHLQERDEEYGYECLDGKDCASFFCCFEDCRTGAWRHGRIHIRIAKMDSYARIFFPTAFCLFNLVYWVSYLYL
# Procedure, shortened: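 Human α1β2γ2S GABAA receptor transiently expressed in tsA201 cells; FLIPR membrane potential (FMP) red assay. […] Compounds tested up to 500 μM. Values given as IC50 [pIC50 ± SEM].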
# [3] = Displacement of [3H]muscimol from GABAA in rat synaptic membrane in presence of 10% DMSO by scintillation counting; format: cell membranes
# [4] = molecular target: T1, GABA-A receptor; alpha-1/beta-2/gamma-2; assay: Agonist activity at human GABAA alpha-1-beta-2-gamma-2 receptor expressed in mouse tsA201 cells at < 500 uM by FMP red assay; format: functional, cell-based
# Procedure, shortened: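 Human α1β2γ2S GABA-A receptor transiently expressed in tsA201 cells; agonist-mode FLIPR membrane potential (FMP) red assay measuring the fluorescence change in membrane potential; compounds tested at concentrations up to 500 μM.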
SMILES,Ki [1] [nM],pKi [1],IC50 [2] [nM],Ki [3] [nM],pKi [3],IC50 ([4]; read-out: IC50) [nM],IC50 ([4]; read-out: pIC50 (converted)) [nM]
Br.Cc1nn(O)cc1C1CCNCC1,5000,5.31,66000,–,–,–,–
Br.On1cc(C2CCNCC2)c(-c2ccccc2)n1,270,6.57,1900,–,–,–,–
Br.Cc1ccc(-c2nn(O)cc2C2CCNCC2)cc1,320,6.5,1400,–,–,–,–
Br.On1cc(C2CCNCC2)c(-c2ccc(-c3ccccc3)cc2)n1,420,6.39,1400,–,–,–,–
Br.On1nc(Cc2ccc3ccccc3c2)c(C2CCNCC2)c1-c1ccccc1,–,–,–,22,7.66,–,–
Cl.On1cc(C2CCNCC2)cn1,10000,4.99,–,–,–,> 500000,> 501000
Cc1ccccc1-c1nn(O)cc1C1CCNCC1.Cl,670,6.17,2600,–,–,–,–
Cc1cccc(-c2nn(O)cc2C2CCNCC2)c1.Cl,240,6.62,1900,–,–,–,–
Cl.On1cc(C2CCNCC2)c(Cc2ccccc2)n1,360,6.45,8300,–,–,–,–
Cl.On1nc(-c2ccccc2)c(C2CCNCC2)c1Cc1ccc2ccccc2c1,–,–,3200,1500,5.84,–,–
Oc1noc(C2CCNCC2)c1Cc1ccc2ccccc2c1,49,–,1800,–,–,–,–
Oc1noc(C2CCNCC2)c1Cc1ccc2ccccc2c1Br,10,–,–,–,–,–,–
Oc1noc(C2CCNCC2)c1-c1ccccc1,220,–,–,–,–,–,–

# Further compounds by falling IC50 [2], results first:
Ki [1] [nM],pKi [1],IC50 [2] [nM],Ki [3] [nM],pKi [3],SMILES,IC50 ([4]; read-out: IC50) [nM],IC50 ([4]; read-out: pIC50 (converted)) [nM]
33,7.48,790,–,–,Cl.On1ncc(C2CCNCC2)c1Cc1ccc2ccccc2c1,–,–
–,–,480,9.5,8.07,Cl.On1ncc(C2CCNCC2)c1Cc1ccc2ccccc2c1Br,–,–
30,7.55,210,–,–,Cl.On1cc(C2CCNCC2)c(-c2cccc(-c3ccccc3)c2)n1,–,–
3,8.55,170,–,–,Br.On1cc(C2CCNCC2)c(Cc2ccc3ccccc3c2)n1,–,–
22,7.65,150,–,–,Br.On1ncc(C2CCNCC2)c1-c1ccccc1,–,–
10,–,78,–,–,Oc1noc(C2CCNCC2)c1-c1cccc(-c2ccccc2)c1,–,–
–,–,24,–,–,Cl.On1ncc(C2CCNCC2)c1-c1cccc(-c2ccccc2)c1,–,–
